Source: paper PMC3594046 (Bioorganic & medicinal chemistry letters, 2013)

Assays:
[1] = system: PEPCK gene transcription (TR-responsive) in HepG2 cells; experiment: RT-PCR of T3-induced PEPCK transcription in HepG2 cells; assay type: cell-based; details: HepG2, co-treated with T3 (100 nM) and compound (1 μM and 100 nM), 24 h
In short: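 HepG2 cells were co-treated for 24 h with T3 (100 nM) and test compound at 1 μM or 100 nM. Controls were a T3 ligand antagonist and a known coactivator antagonist. mRNA was isolated and converted to cDNA, and diluted cDNA was used for real-time PCR of PEPCK. Fold induction was calculated by the ΔΔCt method, with two independent experiments in triplicate and standard errors.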

TRα / SRC2-2 interaction = biological target: T1, TRα / SRC2-2 interaction (Homo sapiens, UniProt P10827); experiment: FP competition assay, TRα-coactivator; assay type: binding; details: in words
T1 sequence (P10827 1-410 isoform P10827-2): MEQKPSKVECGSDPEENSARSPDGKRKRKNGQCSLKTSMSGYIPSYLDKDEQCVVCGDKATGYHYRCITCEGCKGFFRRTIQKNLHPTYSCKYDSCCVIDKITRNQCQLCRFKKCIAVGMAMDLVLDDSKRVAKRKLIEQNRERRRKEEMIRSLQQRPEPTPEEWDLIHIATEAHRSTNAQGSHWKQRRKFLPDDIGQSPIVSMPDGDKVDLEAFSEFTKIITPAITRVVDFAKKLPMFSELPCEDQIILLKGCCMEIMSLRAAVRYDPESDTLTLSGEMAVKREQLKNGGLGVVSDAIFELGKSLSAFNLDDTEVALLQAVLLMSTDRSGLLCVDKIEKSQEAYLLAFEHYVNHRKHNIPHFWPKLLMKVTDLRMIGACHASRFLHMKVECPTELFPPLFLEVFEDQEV

[2] = biological target: T2, TRβ-LBD / SRC2-2 peptide interaction (Homo sapiens, UniProt P10828); experiment: Fluorescence polarization; assay type: binding
T2 sequence (P10828 217-461 limits assumed): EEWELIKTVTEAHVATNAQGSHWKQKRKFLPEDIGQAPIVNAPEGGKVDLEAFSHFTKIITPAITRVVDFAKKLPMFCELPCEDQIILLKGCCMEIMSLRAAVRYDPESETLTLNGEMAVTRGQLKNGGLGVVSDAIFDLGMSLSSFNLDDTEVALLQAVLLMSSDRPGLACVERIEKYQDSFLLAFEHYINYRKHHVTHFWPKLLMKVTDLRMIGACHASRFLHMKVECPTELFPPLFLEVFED
In short: (§1)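 Fluorescence polarization competition assays: TRβ-LBD with Texas Red-labelled SRC2-2 peptide, and VDR with SRC2-3 peptide. Test compounds were 3-fold serially diluted in DMSO from a 10,000 μM top concentration and pin-transferred into the assay solutions. Each run was in triplicate and repeated twice, giving 6 replicates. EC50 is reported as the mean with standard deviation.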

[3] = biological target: T3, vitamin D receptor (VDR) / SRC2-3 interaction (Homo sapiens, UniProt P11473); experiment: FP competition assay, VDR-SRC2-3 interaction; assay type: binding
T3 sequence (P11473 1-427): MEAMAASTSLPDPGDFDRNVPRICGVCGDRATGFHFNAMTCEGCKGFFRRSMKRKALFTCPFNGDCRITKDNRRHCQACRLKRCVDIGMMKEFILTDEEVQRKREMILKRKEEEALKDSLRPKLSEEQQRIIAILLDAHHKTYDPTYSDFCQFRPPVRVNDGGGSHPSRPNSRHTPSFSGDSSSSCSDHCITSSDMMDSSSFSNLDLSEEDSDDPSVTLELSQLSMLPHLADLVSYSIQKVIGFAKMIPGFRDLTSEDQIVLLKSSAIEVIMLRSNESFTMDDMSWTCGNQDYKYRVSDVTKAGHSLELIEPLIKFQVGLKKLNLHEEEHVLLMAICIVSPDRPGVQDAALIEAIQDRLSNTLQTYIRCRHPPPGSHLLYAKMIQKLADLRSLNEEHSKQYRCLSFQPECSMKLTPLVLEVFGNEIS
In short: as §1

Row | SMILES | EC50 [2] [µM] | further results
1 | CS(=O)(=O)c1ccc(C(=O)NCC(=O)N(Cc2ccccc2)Cc2ccccc2)cc1[N+](=O)[O-] [3{1,18}] | 3.6 | Transcription of the PEPCK gene [1]: inhibited by the MSNBA 3{1,18} in dose-dependent manner; TRα-COA antagonism compared with TRβ (TRα / SRC2-2 interaction): slightly more potency against TRα
2 | CCCN(C(=O)CN(C)C(=O)c1ccc(S(C)(=O)=O)c([N+](=O)[O-])c1)c1ccccc1 [{4,12}] | > 60 | –
3 | CN(CC(=O)N(Cc1ccccc1)Cc1ccccc1)C(=O)c1ccc(S(C)(=O)=O)c([N+](=O)[O-])c1 [{4, 18}] | > 60 | –
4 | CS(=O)(=O)c1ccc(C(=O)NCCCC(=O)N2CCN(c3ccc(C(F)(F)F)cc3)CC2)cc1[N+](=O)[O-] [3{3,24}] | – | EC50 [3]: 7 µM; Activity against TR-SRC interaction ([2]; FP assay, in words): inactive
5 | CS(=O)(=O)c1ccc(C(=O)NCC(=O)NC23CC4CC(CC(C4)C2)C3)cc1[N+](=O)[O-] [3{1,1}] | 16 | –
6 | CS(=O)(=O)c1ccc(C(=O)NCCCC(=O)NC23CC4CC(CC(C4)C2)C3)cc1[N+](=O)[O-] [3{3,1}] | 11 | –
7 | CCCN(C(=O)CNC(=O)c1ccc(S(C)(=O)=O)c([N+](=O)[O-])c1)c1ccccc1 [3{1,12}] | 6.6 | –
8 | CS(=O)(=O)c1ccc(C(=O)NCC(=O)N(Cc2ccccc2)c2ccccc2)cc1[N+](=O)[O-] [3{1,13}] | – | TRα-COA antagonism compared with TRβ (TRα / SRC2-2 interaction): slightly more potency against TRα
9 | CN(CC(=O)NC12CC3CC(CC(C3)C1)C2)C(=O)c1ccc(S(C)(=O)=O)c([N+](=O)[O-])c1 [3{4,1}] | > 60 | –
10 | CN(C(=O)CNC(=O)c1ccc(S(C)(=O)=O)c([N+](=O)[O-])c1)c1ccccc1 [3{1, 11}] | 5.8 | –
